B1: tRNA (parent)
chain: GUUCCGUUGGCGUAAUGGUAACGCGUCUCCCUCCUAAGGAGAAGACUGCGGGUUCGAGUCCCGUACGGAACG

This sample holds only a part of the variants without activity.

Variants of B1 are the subject of the data set. The experiment in a line: yeast fitness relative to wild type (ratio to wild type); higher = fitter; tRNA-Arg(CCU), competitive growth, 37 C, YPD. The gist of the method: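 Amplicons of the tRNA-Arg(CCU) gene were sequenced, 100-nucleotide paired-end, from the start population and from each end population of a pooled yeast competition. The competition, in six parallel replicates, lasted 24 hours in YPD at 37°C. Fitness relative to wild type was calculated from changes in genotype frequencies. Genotypes had to have ≥ 100 starting reads, and estimates < 0.5 were set to 0.5.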
In the case of GUUCCGUUGGCGUAAGGGUAACGCGUCUCCCUCCUAAGGACAAGACUGCGGGUUCGAGUCCCGUACGGAACG [U16G G41C], the yeast fitness came out at 0.604.
Then GUUCCGUUGGCGUAAGGGCAACGCGUCCCCCUCCUAAGGAGAAGACUGCGGGUUCGAGUCCCGUACGGAACG [U16G U19C U28C], with 0.986; and GUUCCGUUGGCGUAAGGGUAAGGCGUCUCCCUCCUAAGGAGAGGAGUGCGGGUUCCAGUCCCGUACGGGACG [U16G C22G A43G C46G G56C A69G], with no more than 0.5.
Regarding GUUCCGUUGGCGUAAGGGUAACCCGUCUCCCUCCUAAGGAGAAGACUACGGGUUCGAGUCACGUAUGGAACG [U16G G23C G48A C61A C66U], the yeast fitness came out at 0.54.
As for GUUCCGUUGGCGUAAGGGGAACGCGUCUCCCUUCUAAGGCAACGACUGCGGGUUCGAGUCGCGUACGGAACG [U16G U19G C33U A40C G41A A43C C61G], the yeast fitness was no more than 0.5.
As to GUUCCGUUGGCGUAAGGGUAAGGCGUCUCCCUCCUAAGGAGAAGACUGCGGGUUCGAGUCCCGUACGGAACG [U16G C22G], the yeast fitness stood at 1.
For GUUCCGUUGGCGUAAGGGUAACGCGUCUCCGUCCUAAGGAGAAGUCUGCGGGUUCGAGUCCCGUACGGAACG [U16G C31G A45U], the yeast fitness came to 0.974.
Then GUUCCGUUGGCGUAAGGGUAACGCGUCUCUCUCCUAAGGAGAAGACUGCGGGUUCGAGUCCCGUACGGAACG [U16G C30U], with 0.777; and GUUCCGUUGGCGUAAGGGUAAGGCGUCUCCCUCCUAAGGAGACGACUGCGGGUUCGAGUCCCGUACGGAACG [U16G C22G A43C], with 0.587.
Turning to GUUCCGUUGGCGUAAGGGUAACGCGUCUCCCUCCUAAGGAGAACACUGCGGGUUCGAGUCCAGUACGGAACG [U16G G44C C62A], the yeast fitness turned out to be 0.875.
The result for GUUCCGUUGGCGUAAGGGUAACGCGUCUCCCUCCUAAGGAGAACACUGCGGGUUCGAGUCCUGUACGGAACG [U16G G44C C62U] reads 0.566.
For the variant GUUCCGUUGGCGUAAGGGUAACGCGUCUCCCUCCUAAGGAGAAGACUGCGGGUUCGAGUCCCCUACGGAACG [U16G G63C], the yeast fitness was 0.694.
Turning to GUUCCGUUGGCGUAAGGGUAACGCGUCUCCCUCCUAAGGAGAAGACUCCGGGUUCGAGUCCCGUACGGAACG [U16G G48C], the yeast fitness was found to be 0.835.
Then GUUCCGUUGGCGUAAGGGUAACGCGUCUGCCUUCUAAGAAGAAGACUGUGGGUUCGAGUCCCGUACGGAACG [U16G C29G C33U G39A C49U], with no more than 0.5; and GUUCCGUUGGCGUAAGGGUAAGGCGUCUCCCUCCUAAGGAGAAGACUGCGGGUUCGAGUCCCGUACGGAGCG [U16G C22G A70G], with 0.767.
For the variant GUUCCGUUGGCGUAAGGGUAACGCGUCUGCCUCCUAAGGAGAAGACUGCGGGUUCGAGUCCUGUACGGAACG [U16G C29G C62U], the yeast fitness is no more than 0.5.
The result for GUUCCGUUGGCGUAAGGGUAACGCGUCUGCCUCCUAAGGAGAAGACUGCGGGUUCGAGUCCGGUACGGAACG [U16G C29G C62G] reads no more than 0.5; that for GUUCCGUUGGCGUAAGGGUAACGCGUCUCCCUCCUAAGGAGAAGACUGCGGGUUCGAGUCCCGUACGUAACG [U16G G68U], 0.853; that for GUUCCGUUGGCGUAAGGGUAACGCGUCUCCCUCUUAAGGAGAAGACUGCGGGUUCGGGUCCCGUACGGCACG [U16G C34U A57G A69C], no more than 0.5.
In the case of GUUCCGUUGGCGUAAGGGUAACGCGUCUCCCUCCUAAGGAGAAGACUGCGGGUUCGAGUUCCGUACGGAACG [U16G C60U], the yeast fitness came out at 0.772.
For GUUCCGUUGGCGUAAGGGUAACGCGUCUCCCUCCUAAGGAGAAGAAUGCGGGUUCGAGUCCCGUACGGAACG [U16G C46A], the yeast fitness was 0.754.
The result for GUUCCGUUGGCGUAAGGGUAACGCGUCUCCCUCCUAAGGAGAAGAGUGCGGGUUCGAGUCCCGUACGGAACG [U16G C46G] reads 1.06.
In the case of GUUCCGUUGGCGUAAGGGUAACGCGUGUCCCUCCUAAGGAGAAGACUGAGGGUUCGAGUACCGUACGGAACG [U16G C27G C49A C60A], the yeast fitness was no more than 0.5.
On to GUUCCGUUGGCGUAAGGGUAACGCGUCUCCCUCCUAAGGAGAACACUGCGGGUUCGAGUCCCGUACGAUACG [U16G G44C G68A A69U], for which the yeast fitness came out at 0.609.
On to GUUCCGUUGGCGUAAGGGUAACGUGUCUCCCUCCUAAGGAGAAGACUGGGGGUUCGAGUCCCCUACGGAACG [U16G C24U C49G G63C], for which the yeast fitness is no more than 0.5.
Turning to GUUCCGUUGGCGUAAGGGUAACGUGUCUCCCUCCUAAGGAGAAAAGUGCGGGUUCGAGUCCCGUACGGAACG [U16G C24U G44A C46G], the yeast fitness is no more than 0.5.
GUUCCGUUGGCGUAAGGGUAACCCGUCUCCCUCCUAAGGAGAAGACUACGGGUUCGAGUCACGUACGGAACG [U16G G23C G48A C61A]: the yeast fitness turned out to be 0.577.
The result for GUUCCGUUGGCGUAAGGGUAACGGGUCUCCCUCCUAUGGAGAAGACUGCGGGUUCGAGUCCCGUACGGAACG [U16G C24G A37U] reads no more than 0.5; that for GUUCCGUUGGCGUAAGGGUAACGCGUCUCCCUCCUAAGGAGAAGACUGGGGGUUCGAGUCCCGUACGGAACG [U16G C49G], 0.636; that for GUUCCGUUGGCGUAAGGGUAACGCGUCUCCCUCCUAAGGAGAAGACUGUGGGUUCGAGUCCCGUACGGAACG [U16G C49U], 0.916.
Consider GUUCCGUUGGCGUAAGGGUAAGGCGUCUCCCUCCUAAGGAGAAGAGUGCGGGUUCGAGUCCCGUACGGAACG [U16G C22G C46G], for which the yeast fitness came out at 0.657.
Then GUUCCGUUGGCGUAAGGGUAACGCGUCUCCUUCCUAAGGAGAAGACUGCGCGUUCGAGUCCCGUCCGGAACG [U16G C31U G51C A65C], with no more than 0.5; and GUUCCGUUGGCGUAAGGGUAACGCGUCUCCGUCCUAAGGAGAAGACUGCGGGUUCGAGUCCCGUCCGGAACG [U16G C31G A65C], with no more than 0.5.
Consider GUUCCGUUGGCGUAAGGGUAACACGUCUCCCUCCUAAGGCGAAGACUGCGGGUUCGAGUCCCGUAUGGAACG [U16G G23A A40C C66U], for which the yeast fitness was no more than 0.5.
GUUCCGUUGGCGUAAGGGUAAUGCGUCUCCCUCCUAUGGAGAAGACUGCCGGUUCGAGUCCCGUACGGAACG [U16G C22U A37U G50C]: the yeast fitness was no more than 0.5.
The result for GUUCCGUUGGCGUAAGGGUAAGGCGUCUCCCUCGUAAGGAGAAGACUGCCGGUUCGAGUCCCGUACGGUACG [U16G C22G C34G G50C A69U] reads 0.528.
Take GUUCCGUUGGCGUAAGGGUAACGCGUCUCCCUCCUAAGGAGAAGACUGCGGGUUCGAGUCGCGUUCGGAACG [U16G C61G A65U]: the yeast fitness is no more than 0.5.
As to GUUCCGUUGGCGUAAGGGUAACGCGUAUCCGUCCUAAGGAGGAGACUGCGGGUUCGAGUCACGUACGGAACG [U16G C27A C31G A42G C61A], the yeast fitness was 0.543.
